An excerpt weighted towards active compounds, which were near 1.9% of everything screened.
PP5 primary: PP5 phosphatase inhibitors, primary screen, biochemical, fluorescence; Serine/threonine-protein phosphatase 5 (Homo sapiens), P53041; purified PP5c, OMFP substrate fluorescence; inhibition, % at 6.7 µM; actives 0.18% (n = 320,000); AID 1987, 2009;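 active = inhibition above the campaign's mean inhibition across all tested compounds plus 3 SD, cut at about 9.5% in these data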
FID counter: compounds displacing fluorescent DNA intercalator, primary screen, artefact control for HCV NS3 helicase inhibitor project, biochemical, FID fluorescence | DNA fluorescent intercalator displacement | inhibition, % at 7.9 µM | actives 0.17% (n = 290,000) | AID 1845, 2009; in the data active = inhibition above about 37%;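 also: higher means more ethidium bromide displaced from hairpin DNA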
HCV NS3 hel inh: inhibitors of HCV NS3 helicase, primary screen, biochemical, Cy5 molecular beacon fluorescence | Hepatitis C virus NS3 helicase | NS3 helicase DNA unwinding | inhibition, % at 10.9 µM | actives 0.56% (n = 290,000) | AID 1800, 2009;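 active = inhibition above the mean of all tested compounds plus 3 SD, set per campaign, cut at about 35% in these data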
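assay system = NS3 helicase fragment of HCV | buffer or medium = MOPS pH 6.5, MgCl2, DTT, Tween20, BSA | timing = 60 min unwinding reaction at 25 °C after ATP addition | signal = Cy5 beacon fluorescence read at start and 1 h | read-out basis = % inhibition of unwinding | control set = low DMSO, high thioflavine S at 110 µM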
HIF activator: HIF pathway transcriptional activators, primary screen, cell-based, U2OS HRE-luciferase, luminescence | AID 1910, 2009 | actives 0.32% (n = 300,000) | U2OS HRE-luciferase reporter; normalized: DMSO 0%, desferrioxamine 100% | activation, % at 7.5 µM (by protocol);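 active = mean activation of at least 10% of the iron chelator positive control signal, with at least half of replicates also reaching 10%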
PP1 counter: PP1-alpha phosphatase inhibitors, primary screen, counter-screen for PP5 inhibitor project, biochemical, fluorescence, OMFP substrate, single point. Serine/threonine-protein phosphatase PP1-alpha catalytic subunit (Homo sapiens), P62136. purified PP1alpha. inhibition, % at 6.7 µM. actives 0.9% (n = 320,000). AID 2235, 2010;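 active = inhibition above the mean inhibition of all tested compounds plus 3 SD, computed separately for each screening campaign, cut at about 15% in these data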
Target sequence (P62136 whole entry, looked up): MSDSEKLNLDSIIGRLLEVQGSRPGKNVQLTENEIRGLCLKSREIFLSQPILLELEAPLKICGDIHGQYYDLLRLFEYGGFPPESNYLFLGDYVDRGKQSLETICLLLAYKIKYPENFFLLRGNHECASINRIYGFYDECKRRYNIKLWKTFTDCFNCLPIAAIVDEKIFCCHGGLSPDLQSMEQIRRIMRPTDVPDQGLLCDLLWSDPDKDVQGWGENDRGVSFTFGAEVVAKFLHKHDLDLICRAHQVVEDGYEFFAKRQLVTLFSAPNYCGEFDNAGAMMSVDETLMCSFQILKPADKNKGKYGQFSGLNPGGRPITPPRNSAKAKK
PP1 confirm: PP1 phosphatase inhibitors, confirmation, biochemical, fluorescence, OMFP substrate, triplicate. purified PP1alpha. shares compounds with PP1 counter. inhibition, % at 6.7 µM. AID 2358, 2010. actives 52% (n = 1,900);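 active = mean PP1 inhibition above a set limit taken from the earlier primary screen, cut at about 15% in these data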
PP5 counter: PP5 phosphatase inhibition by PP1 hits, confirmation, counter-screen for PP1 inhibitor project, biochemical, fluorescence, triplicate. shares compounds with PP1 counter. purified PP5c, OMFP fluorescence. inhibition, % at 6.7 µM. actives 4% (n = 1,900). AID 2360, 2010;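 active = mean PP5 inhibition over triplicate wells above about 9.5% taken from the earlier PP1 screen, limit read from the data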
Large screens that a line does not name were inactive (follow-up assays come after a bar, where shown).

O=C(CC1S/C(=N/N=C/c2c[nH]c3ccc(OCc4ccccc4)cc23)NC1=O)Nc1ccccc1 (stereo not given)	PP1 counter 24 | PP1 confirm 24 | PP5 counter inactive
COc1cccc(N=Cc2c(O)c3ccccc3oc2=O)c1	none
Cc1cccc(-n2c(C)cc(C)c(C#N)c2=O)c1	none
Cc1cc(-c2csc(NC(=O)c3ccc(=O)[nH]c3)n2)c(C)n1Cc1ccco1	PP1 counter 44.7 | PP1 confirm 33.6 | PP5 counter inactive
COc1cc(OC)cc(C(=O)NNC(=O)C(=O)Nc2cc(OC)c(Cl)cc2OC)c1	none
CN1C(=O)/C(=C/c2cn(CC(=O)NCc3ccco3)c3ccccc23)NC1=S	none
O=S(=O)(Nc1cccc(-n2cnnn2)c1)c1ccccc1F	none
COc1ccc(OCCCC(=O)Nc2nc(-c3ccccn3)cs2)cc1	PP1 counter 43.0 | PP1 confirm 50.0 | PP5 counter inactive
COc1cnc(-c2ccccn2)nc1Oc1ccc(Cl)c2ccccc12	PP1 counter 50 | PP1 confirm 43 | PP5 counter inactive
CCN(CC)C(=O)CSc1nc2c(sc(=S)n2-c2ccccc2)c(=O)n1-c1ccc(OC)c(OC)c1	none
CC(C)C(=O)NC(c1ccccc1)c1cc([N+](=O)[O-])c2cccnc2c1O (stereo not given)	PP1 counter 29.2 | PP1 confirm inactive | PP5 counter 11.1
O=C(CN1C(=O)c2ccc([N+](=O)[O-])cc2C1=O)NC1CCCCCC1	none (no result: FID counter, HCV NS3 hel inh)
COc1cnc(-c2ccccn2)nc1Oc1ccc(Cl)cc1	PP1 counter 58 | PP1 confirm 39 | PP5 counter inactive
COC/C=C/C1=CC2=CC(=O)C(C)(OC(=O)c3cnc4ccccc4n3)C(=O)C2=CN1Cc1ccccc1 (stereo not given)	PP1 counter 23.4 (no result: FID counter, HCV NS3 hel inh) | PP1 confirm inactive | PP5 counter 14.6
CCOC(=O)c1c(NC(=O)COC(=O)c2ccc(NC(=O)CC#N)cc2)sc(C(=O)NC)c1C	PP1 counter 19.7 (no result: FID counter, HCV NS3 hel inh, HIF activator) | PP1 confirm inactive | PP5 counter inactive
COc1ccc2nc(N3C(=O)C(O)=C(C(=O)c4ccco4)C3c3ccccc3OC)sc2c1 (stereo not given)	PP1 counter 29 | PP1 confirm 20 | PP5 counter inactive
CN(C)C(=O)[C@H]1C[C@H]1[C@@H](O)[C@H](CO)NC(=O)[C@H](COCc1ccccc1)NC(=O)OC(C)(C)C	none
CCOc1cccc(=O)c2c(C)n(CC(=O)c3ccccc3)c(C)c12	none
CCN(CC)S(=O)(=O)c1ccc(O)c(NS(=O)(=O)c2ccccc2F)c1	none
CCCOc1cccc(C2C(C(=O)c3ccc(C)o3)=C(O)C(=O)N2c2nc(C)c(C(C)=O)s2)c1 (stereo not given)	PP1 counter 25 | PP1 confirm 32 | PP5 counter inactive
Cc1ccc(Nc2c(-c3ccccn3)nc3cc(C)ccn23)cc1	HIF activator 90.8, PP1 counter 40.3 | PP1 confirm 42.3 | PP5 counter inactive
O=C(O)c1ccc(S(=O)(=O)N(Cc2ccccc2)Cc2ccccc2)cc1	none
CCOC(=O)C1(Cc2ccccc2C(F)(F)F)CCN(CC(O)CO)CC1 (stereo not given)	none
O=C(O)CCCN1C(=O)C2C3CC(C2C1=O)C1C(c2ccccc2)c2sc(=O)[nH]c2SC31 (stereo not given)	none
CCn1c(SCC(=O)Nc2oc(-c3ccccc3)c(-c3ccccc3)c2C#N)nnc1-c1ccco1	PP1 counter 18 | PP1 confirm inactive | PP5 counter inactive
CCCCn1c(=O)cc(O)c2ccccc21	none
CCn1c2ccccc2c2cc(NC(=O)COC(=O)c3ccc(NC(=O)CC#N)cc3)ccc21	PP1 counter 64.1 (no result: FID counter, HCV NS3 hel inh) | PP1 confirm 46.1 | PP5 counter inactive
Clc1ccc(-c2cn(-c3ccc(Cl)cc3)c3[n+]2CCCCC3)cc1	none
COc1cc(/C=C(\C#N)C(=O)Nc2cccc(C(=O)O)c2)ccc1OCc1ccc(Cl)cc1	PP1 counter 31.4 | PP1 confirm 24.2 | PP5 counter inactive
CC(Oc1ccc(F)cc1)C(=O)Nc1nc(-c2ccccn2)cs1 (stereo not given)	PP1 counter 20.8 (no result: FID counter, HCV NS3 hel inh) | PP1 confirm 32.1 | PP5 counter inactive
N#C/C(=C/c1ccc(Sc2nc3ccccc3[nH]2)o1)c1ccccc1F	PP1 counter 37 | PP1 confirm inactive | PP5 counter inactive
CCn1c(SCC(=O)Nc2oc(-c3ccccc3)c(-c3ccccc3)c2C#N)nnc1-c1ccncc1	none
O=C(NNC(=S)Nc1ccc(Cl)c(Cl)c1)c1ccccn1	HIF activator 59.8, PP1 counter 20.8 | PP1 confirm 24.1 | PP5 counter inactive
CN(CCOc1ccccc1)CCOc1ccccc1	none
C(=N\Nc1nc2ccccc2[nH]1)/c1ccccc1	none
COc1nc(C)ccc1-c1noc(-c2ccco2)n1	none
Cc1cccc(NC(=O)Cn2c(O)c(N=NC(=O)c3ccccc3O)c3ccccc32)c1	PP1 counter 35.0 | PP1 confirm 27.5 | PP5 counter inactive
CN(CC(=O)Nc1cccc(F)c1)C(=O)CNS(=O)(=O)c1ccc(N(C)C)c([N+](=O)[O-])c1	none (no result: FID counter, HCV NS3 hel inh)
CC1CC(C)CN(S(=O)(=O)c2ccc(C(=O)Nc3nnc(C4CC4)o3)cc2)C1 (stereo not given)	PP1 counter 19 | PP1 confirm 27 | PP5 counter inactive
O=C1c2cccc3cccc(c23)C(=O)N1c1ccc2ncccc2c1	PP1 counter 22.9 (no result: HIF activator) | PP1 confirm inactive | PP5 counter inactive
C=CCNC(=O)c1ccc(Cn2c(=S)[nH]c3cc4c(cc3c2=O)OCO4)cc1	PP1 counter 25 | PP1 confirm inactive | PP5 counter inactive
COc1cc(/C=C(/C#N)C(=O)Nc2ccccc2)c(Br)cc1OCc1ccc(C(=O)O)cc1	none
CCCCN1C(=O)Cc2c1nc(N)c1c(N)nc(N(CCC)CCC)c(C#N)c21	PP5 primary 15.1, PP1 counter 16.2 | PP1 confirm inactive | PP5 counter inactive
COc1cnc(-c2ccccn2)nc1Oc1ccccc1Cl	PP1 counter 30 | PP1 confirm 38 | PP5 counter inactive
Cc1cccc(CSc2ccc3nnc(-c4ccccn4)n3n2)c1	PP1 counter 18.8 | PP1 confirm inactive | PP5 counter inactive
